Measured values from ChEMBL document CHEMBL3286116, “Synthesis, biological evaluation and structure-activity correlation study of a series of imidazol-based compounds as Candida albicans inhibitors” (Eur J Med Chem, 2014).
Values after ≈ are worked out from the molar mass of the structure shown.

Legend:
Type in all cases: functional
Candida parapsilosis [1] = assay: Antifungal activity against Candida parapsilosis DSM 11224 after 48 hrs by CLSI broth microdilution method; settings: Lodderomyces parapsilosis, DSM 11224, 48 h
Method in brief: (§1)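 Yeast CLSI broth microdilution (M27-A3). Compounds dissolved in DMSO at 100× the top test concentration, then diluted as serial two-fold dilutions in RPMI 1640 to final 0.125–64. Inoculum was 1.0–1.5 × 10^3 cells mL−1, incubated at 35 °C and read for growth at 48 h. MIC is the lowest concentration giving ≥50% growth inhibition versus growth control. Reported as the median of five replicates and as the geometric mean.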

Candida albicans [2] = assay: Antifungal activity against Candida albicans ATCC 3153 after 48 hrs by CLSI broth microdilution method; settings: ATCC 3153, 48 h; method in brief: as §1
Candida parapsilosis [3] = assay: Antifungal activity against Candida parapsilosis ATCC 22019 after 48 hrs by CLSI broth microdilution method; settings: Lodderomyces parapsilosis, ATCC 22019, 48 h; method in brief: as §1
[4] = system: Trichophyton mentagrophytes; assay: Antifungal activity against Trichophyton mentagrophytes PMC 6531 after 72 hrs by CLSI broth microdilution method; settings: PMC 6531, 72 h
Method in brief: (§2)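 Dermatophytes tested by CLSI broth microdilution for filamentous fungi (M38-A2). Serial two-fold dilutions of DMSO-dissolved compound in RPMI 1640, final 0.125–64. Inoculum was 0.4–5 × 10^4 CFU mL−1, incubated at 35 °C and read at 72 h. MIC80 is the lowest concentration giving ≥80% growth inhibition versus growth control. Median of five replicates, plus geometric mean.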

[5] = system: Trichophyton mentagrophytes; assay: Antifungal activity against Trichophyton mentagrophytes PMC 6503 after 72 hrs by CLSI broth microdilution method; settings: PMC 6503, 72 h; method in brief: as §2
Cryptococcus neoformans [6] = assay: Antifungal activity against Cryptococcus neoformans PMC 2136 after 72 hrs by CLSI broth microdilution method; settings: PMC 2136, 72 h
Method in brief: (§3)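 Cryptococcus neoformans tested by CLSI broth microdilution in RPMI 1640, with serial two-fold dilutions from DMSO stocks at 100× the top concentration, final 0.125–64. Inoculum was 1.0–1.5 × 10^3 cells mL−1 at 35 °C, with growth read at 72 h. MIC is the lowest concentration with ≥50% growth inhibition versus control. Median of five replicates, plus geometric mean.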

Nannizzia gypsea [7] = assay: Antifungal activity against Microsporum gypseum DSM 3824 after 72 hrs by CLSI broth microdilution method; settings: DSM 3824, 72 h; method in brief: as §2
Candida albicans [8] = assay: Antifungal activity against Candida albicans ATCC 10231 after 48 hrs by CLSI broth microdilution method; settings: ATCC 10231, 48 h; method in brief: as §1
Candida tropicalis [9] = assay: Antifungal activity against Candida tropicalis PMC 0910 after 48 hrs by CLSI broth microdilution method; settings: PMC 0910, 48 h; method in brief: as §1
Cryptococcus neoformans [10] = assay: Antifungal activity against Cryptococcus neoformans DSM 11959 after 72 hrs by CLSI broth microdilution method; settings: DSM 11959, 72 h; method in brief: as §3
Nannizzia gypsea [11] = assay: Antifungal activity against Microsporum gypseum PMC 7303 after 72 hrs by CLSI broth microdilution method; settings: PMC 7303, 72 h; method in brief: as §2
Cryptococcus neoformans [12] = assay: Antifungal activity against Cryptococcus neoformans PMC 2115 after 72 hrs by CLSI broth microdilution method; settings: PMC 2115, 72 h; method in brief: as §3
Cryptococcus neoformans [13] = assay: Antifungal activity against Cryptococcus neoformans PMC 2107 after 72 hrs by CLSI broth microdilution method; settings: PMC 2107, 72 h; method in brief: as §3
Cryptococcus neoformans [14] = assay: Antifungal activity against Cryptococcus neoformans PMC 2111 after 72 hrs by CLSI broth microdilution method; settings: PMC 2111, 72 h; method in brief: as §3
Cryptococcus neoformans [15] = assay: Antifungal activity against Cryptococcus neoformans PMC 2103 after 72 hrs by CLSI broth microdilution method; settings: PMC 2103, 72 h; method in brief: as §3
Candida tropicalis [16] = assay: Antifungal activity against Candida tropicalis DSM 11953 after 48 hrs by CLSI broth microdilution method; settings: DSM 11953, 48 h; method in brief: as §1
Candida albicans [17] = assay: Antifungal activity against Candida albicans ATCC 10261 after 48 hrs by CLSI broth microdilution method; settings: ATCC 10261, 48 h; method in brief: as §1
Candida albicans [18] = assay: Antifungal activity against Candida albicans ATCC 90028 after 48 hrs by CLSI broth microdilution method; settings: ATCC 90028, 48 h; method in brief: as §1
Candida albicans [19] = assay: Antifungal activity against Candida albicans PMC 1011 after 48 hrs by CLSI broth microdilution method; settings: PMC 1011, 48 h; method in brief: as §1
Nakaseomyces glabratus [20] = assay: Antifungal activity against Candida glabrata PMC 0805 after 48 hrs by CLSI broth microdilution method; settings: PMC 0805, 48 h; method in brief: as §1
Pichia kudriavzevii [21] = assay: Antifungal activity against Candida krusei DSM 6128 after 48 hrs by CLSI broth microdilution method; settings: DSM 6128, 48 h; method in brief: as §1
Nakaseomyces glabratus [22] = assay: Antifungal activity against Candida glabrata PMC 0807 after 48 hrs by CLSI broth microdilution method; settings: PMC 0807, 48 h; method in brief: as §1
[23] = system: Trichophyton mentagrophytes; assay: Antifungal activity against Trichophyton mentagrophytes PMC 6552 after 72 hrs by CLSI broth microdilution method; settings: PMC 6552, 72 h; method in brief: as §2
Cryptococcus neoformans [24] = assay: Antifungal activity against Cryptococcus neoformans PMC 2123 after 72 hrs by CLSI broth microdilution method; settings: PMC 2123, 72 h; method in brief: as §3
[25] = system: Trichophyton mentagrophytes; assay: Antifungal activity against Trichophyton mentagrophytes DSM 4870 after 72 hrs by CLSI broth microdilution method; settings: DSM 4870, 72 h; method in brief: as §2
[26] = system: Trichophyton mentagrophytes; assay: Antifungal activity against Trichophyton mentagrophytes PMC 6515 after 72 hrs by CLSI broth microdilution method; settings: PMC 6515, 72 h; method in brief: as §2
Candida albicans [27] = assay: Antifungal activity against Candida albicans ATCC 24433 after 48 hrs by CLSI broth microdilution method; settings: ATCC 24433, 48 h; method in brief: as §1
Cryptococcus neoformans [28] = assay: Antifungal activity against Cryptococcus neoformans PMC 2102 after 72 hrs by CLSI broth microdilution method; settings: PMC 2102, 72 h; method in brief: as §3
Candida albicans [29] = assay: Antifungal activity against Candida albicans ATCC 20891 after 48 hrs by CLSI broth microdilution method; settings: ATCC 20891, 48 h; method in brief: as §1
Nannizzia gypsea [30] = assay: Antifungal activity against Microsporum gypseum PMC 7331 after 72 hrs by CLSI broth microdilution method; settings: PMC 7331, 72 h; method in brief: as §2
Candida albicans [31] = assay: Antifungal activity against Candida albicans ATCC 76615 after 48 hrs by CLSI broth microdilution method; settings: ATCC 76615, 48 h; method in brief: as §1
Pichia kudriavzevii [32] = assay: Antifungal activity against Candida krusei PMC 0613 after 48 hrs by CLSI broth microdilution method; settings: PMC 0613, 48 h; method in brief: as §1
[33] = system: Trichophyton mentagrophytes; assay: Antifungal activity against Trichophyton mentagrophytes PMC 6509 after 72 hrs by CLSI broth microdilution method; settings: PMC 6509, 72 h; method in brief: as §2

Row | SMILES | MIC50 (Candida parapsilosis [1]) | MIC50 (Candida albicans [2]) | MIC50 (Candida parapsilosis [3]) | MIC80 [4] | MIC80 [5] | MIC50 (Cryptococcus neoformans [6]) | MIC80 (Nannizzia gypsea [7]) | MIC50 (Candida albicans [8]) | MIC50 (Candida tropicalis [9]) | MIC50 (Cryptococcus neoformans [10]) | MIC80 (Nannizzia gypsea [11]) | MIC50 (Cryptococcus neoformans [12]) | MIC50 (Cryptococcus neoformans [13]) | MIC50 (Cryptococcus neoformans [14]) | MIC50 (Cryptococcus neoformans [15]) | MIC50 (Candida tropicalis [16]) | MIC50 (Candida albicans [17]) | MIC50 (Candida albicans [18]) | MIC50 (Candida albicans [19]) | MIC50 (Nakaseomyces glabratus [20]) | also measured
1 | O=C(OC(Cn1ccnc1)c1ccc(Cl)cc1)N1CCN(c2ccc([N+](=O)[O-])cc2)CC1 (stereo unspecified) | 4 µg/mL (≈ 8.77 µM) | 16 µg/mL (≈ 35.1 µM) | 8 µg/mL (≈ 17.5 µM) | 32 µg/mL (≈ 70.2 µM) | 64 µg/mL (≈ 140 µM) | 8 µg/mL (≈ 17.5 µM) | 64 µg/mL (≈ 140 µM) | 16 µg/mL (≈ 35.1 µM) | 64 µg/mL (≈ 140 µM) | 8 µg/mL (≈ 17.5 µM) | 32 µg/mL (≈ 70.2 µM) | 32 µg/mL (≈ 70.2 µM) | 8 µg/mL (≈ 17.5 µM) | 8 µg/mL (≈ 17.5 µM) | 8 µg/mL (≈ 17.5 µM) | 128 µg/mL (≈ 281 µM) | 8 µg/mL (≈ 17.5 µM) | 2 µg/mL (≈ 4.39 µM) | 16 µg/mL (≈ 35.1 µM) | 64 µg/mL (≈ 140 µM) | MIC50 (Pichia kudriavzevii [21]): 128 µg/mL (≈ 281 µM); MIC50 (Nakaseomyces glabratus [22]): 64 µg/mL (≈ 140 µM); MIC80 [23]: 32 µg/mL (≈ 70.2 µM); MIC50 (Cryptococcus neoformans [24]): 64 µg/mL (≈ 140 µM); MIC80 [25]: 64 µg/mL (≈ 140 µM); MIC80 [26]: 32 µg/mL (≈ 70.2 µM); MIC50 (Candida albicans [27]): 32 µg/mL (≈ 70.2 µM); MIC50 (Cryptococcus neoformans [28]): 16 µg/mL (≈ 35.1 µM); MIC50 (Candida albicans [29]): 8 µg/mL (≈ 17.5 µM); MIC80 (Nannizzia gypsea [30]): 16 µg/mL (≈ 35.1 µM); MIC50 (Candida albicans [31]): 128 µg/mL (≈ 281 µM); MIC50 (Pichia kudriavzevii [32]): 16 µg/mL (≈ 35.1 µM); MIC80 [33]: 32 µg/mL (≈ 70.2 µM)
2 | CCS(=O)(=O)N1CCN(c2ccc(NC(=O)OC(Cn3ccnc3)c3ccc(F)cc3)cc2)CC1 (stereo unspecified) | 128 µg/mL (≈ 255 µM) | 128 µg/mL (≈ 255 µM) | 128 µg/mL (≈ 255 µM) | 128 µg/mL (≈ 255 µM) | 128 µg/mL (≈ 255 µM) | 16 µg/mL (≈ 31.9 µM) | 128 µg/mL (≈ 255 µM) | 128 µg/mL (≈ 255 µM) | 128 µg/mL (≈ 255 µM) | 16 µg/mL (≈ 31.9 µM) | 128 µg/mL (≈ 255 µM) | 32 µg/mL (≈ 63.8 µM) | 8 µg/mL (≈ 15.9 µM) | 16 µg/mL (≈ 31.9 µM) | 16 µg/mL (≈ 31.9 µM) | 128 µg/mL (≈ 255 µM) | 128 µg/mL (≈ 255 µM) | 128 µg/mL (≈ 255 µM) | 128 µg/mL (≈ 255 µM) | 128 µg/mL (≈ 255 µM) | MIC50 (Pichia kudriavzevii [21]): 128 µg/mL (≈ 255 µM); MIC50 (Nakaseomyces glabratus [22]): 128 µg/mL (≈ 255 µM); MIC80 [23]: 128 µg/mL (≈ 255 µM); MIC50 (Cryptococcus neoformans [24]): 32 µg/mL (≈ 63.8 µM); MIC80 [25]: 128 µg/mL (≈ 255 µM); MIC80 [26]: 128 µg/mL (≈ 255 µM); MIC50 (Candida albicans [27]): 128 µg/mL (≈ 255 µM); MIC50 (Cryptococcus neoformans [28]): 16 µg/mL (≈ 31.9 µM); MIC50 (Candida albicans [29]): 128 µg/mL (≈ 255 µM); MIC80 (Nannizzia gypsea [30]): 128 µg/mL (≈ 255 µM); MIC50 (Candida albicans [31]): 128 µg/mL (≈ 255 µM); MIC50 (Pichia kudriavzevii [32]): 128 µg/mL (≈ 255 µM); MIC80 [33]: 128 µg/mL (≈ 255 µM)
